# Screening data: PubChem BioAssay, Broad Institute
# Rows were chosen to be rich in hits. Some 3.1% of all compounds tested hit in one or more screens of this group.
# Ecoli rRNA inh: reduced GFP signal of wild-type E. coli, primary screen, bacterial rRNA inhibitor project, GFP/RFP fluorescence, OD600, single point. E. coli WT GFP vs humanized-ribosome RFP mutants, 24 h; stronger effect = lower value; DMSO median 0, no signal -100. GFP signal change (wild-type ribosome), % (concentration not given with the values). actives 1.6% (n = 350,000). AID 720706, 2013;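 active = significant combined selectivity score with lowered wild-type GFP, culture density cut under 30%, mutant RFP and density less affected; inactive = any of these conditions unmet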
# DENV2 CPE rescue: inhibitors of DENV2 cytopathic effect, primary screen, cell-based, plate reader, single concentration. CPE inhibition, % at 9.99 µM. actives 1.7% (n = 350,000). AID 651640, 2012. DENV2-infected cells, cytopathic effect rescue; in the data active = CPE inhibition above about 20%, passing the limit was not always enough; inconclusive = no clear call, values can overlap the other calls; tested in BHK-21 cells;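 also: 0% = median of neutral control wells and 100% = median of positive control wells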
# miR-122 sensor: miR-122 Renilla sensor signal increase in Huh7, primary screen, miR-122 inhibitor project, cell-based, single point, plate reader; Huh7 miR-122 Renilla luciferase sensor, 48 h; neutral wells = 0, positive control = 100; activation (reporter increase), % at 12.5 µM; actives 0.3% (n = 340,000);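 active = mean replicate activation score at least 90 and every replicate individually at or above 90; inconclusive = only one of the two criteria met; inactive = neither criterion met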;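 also: higher luciferase means less miR-122 activity so hits act as miR-122 inhibitors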
# E-selectin induc: E-selectin induction in HUVECs, primary screen, imaging, HUVEC, immunofluorescence imaging, single point. P16581. normalized: neutral wells 0, TNF-alpha wells 100. activation, % at 7.58 µM. actives 0.37% (n = 260,000);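 active = mean E-selectin-positive cell signal at least 10% of the positive control, reached in at least 60% of replicates, without over 20% cell loss; inconclusive = no rule given, readout overlaps actives, possibly toxicity-flagged; inactive = the rest, including those meeting only one limit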
# Target sequence (P16581 whole entry, looked up): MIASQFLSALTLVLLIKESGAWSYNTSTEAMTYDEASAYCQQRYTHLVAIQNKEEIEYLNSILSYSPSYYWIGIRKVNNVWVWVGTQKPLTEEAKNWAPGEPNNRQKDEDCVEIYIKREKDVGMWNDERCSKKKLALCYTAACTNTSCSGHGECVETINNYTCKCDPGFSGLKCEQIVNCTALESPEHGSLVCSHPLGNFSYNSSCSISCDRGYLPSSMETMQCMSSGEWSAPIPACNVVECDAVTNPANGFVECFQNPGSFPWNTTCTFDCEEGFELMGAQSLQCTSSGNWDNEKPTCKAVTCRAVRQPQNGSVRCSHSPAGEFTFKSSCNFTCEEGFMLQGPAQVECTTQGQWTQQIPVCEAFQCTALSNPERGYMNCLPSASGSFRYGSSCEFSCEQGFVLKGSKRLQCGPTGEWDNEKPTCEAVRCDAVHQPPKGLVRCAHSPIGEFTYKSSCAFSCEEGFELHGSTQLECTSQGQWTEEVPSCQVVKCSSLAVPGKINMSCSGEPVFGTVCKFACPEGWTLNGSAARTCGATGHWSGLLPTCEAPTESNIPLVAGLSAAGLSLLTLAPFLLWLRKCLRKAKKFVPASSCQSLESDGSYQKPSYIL
#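 Test system – human umbilical vein endothelial cells (HUVEC), E-selectin induction · Input – 3,000 HUVEC seeded per well · Buffer or medium – EGM-2, gelatin · Compound dosing – single-point compound dose · Detection – immunofluorescence imaging · Measure – percent E-selectin-positive cells · Controls – TNF-alpha high, DMSO low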
# Cneo AK release: Cryptococcus neoformans cell lysis inducers, primary screen, AK release luminescence, single concentration | C. neoformans lysis, adenylate kinase release luminescence, 4 h; normalised: neutral wells 0, clomiphene wells 100 | AID 651654, 2012 | lysis activity, % at 15 µM | actives 0.2% (n = 360,000);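 active = mean lysis activity across replicates of at least 80%, whatever share of replicates individually reach that level; inactive = mean lysis activity below 80%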
#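 Assay system: C. neoformans cells. Amount: yeast cell density of 5 × 10^6 cells/mL. Technique: AK luminescence. Buffer or medium: YPD. Times: static 4 h at 37 °C with compound, 1 h detection. Dosing: single-point compound dose. Read-out: lysis from increased AK signal.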
# Starred values were filed as active, the others as inactive; ? = inconclusive; · = no result shown; [ ] = dose if it differs, or a comment.
SMILES,Ecoli rRNA inh,DENV2 CPE rescue,miR-122 sensor,E-selectin induc,Cneo AK release
CN1[C@@H]2Cn3c(ccc(-c4ccc(F)cc4)c3=O)[C@H]1[C@@H](C(=O)Nc1nccs1)[C@@H]2CO,-4,13,2[16.7 µM],0,-1
CN1C(=O)c2cc(NS(=O)(=O)c3cccc(F)c3)ccc2OC[C@H]2O[C@H](CC(=O)O)CC[C@H]21,-2,-12,24[16.7 µM],0,97*
CCCC#Cc1ccc2c(c1)O[C@H](CN(C)C(=O)NC(C)C)[C@@H](C)CN([C@@H](C)CO)S2(=O)=O,-10,-6,-2[16.7 µM],0,6
CC(C)NC(=O)Nc1ccc2c(c1)C(=O)N([C@H](C)CO)C[C@@H](C)[C@H](CN(C)S(=O)(=O)c1ccccc1)OCCCC[C@H](C)O2,-3,-3,5[16.7 µM],0,-2
CCCNC(=O)N1CC2(CCN(C(=O)C3CCCCC3)CC2)c2c([nH]c3cc(OC)ccc23)[C@H]1CO,-6,-4,·,0,·
COc1ccc(CCNC(=S)N2CCC(C(=O)c3ccc(F)cc3)CC2)cc1OC,-36,·,·,·,0
C[C@@H]1CN([C@H](C)CO)C(=O)c2cc(C3=CCCC3)cnc2O[C@@H]1CN(C)C(=O)Nc1ccccc1,-1,34*,15[16.7 µM],59*,-1
Cc1ccc(S(=O)(=O)Nc2ccc3c(c2)C(=O)N([C@H](C)CO)C[C@H](C)[C@@H](CN(C)S(C)(=O)=O)OCCCC[C@H](C)O3)cc1,-2,57*,-1[16.7 µM],0,-1
O=C(O)CCCc1ccc2ccc3cccc4ccc1c2c34,-10,-4,·,0,-6
CCN(CC)S(=O)(=O)c1ccc(Cl)c(C(=O)NCc2ccco2)c1,8,-2,·,·,·
CO[C@H]1CN(C)C(=O)c2ccc(NC(=O)Nc3ccccc3)cc2OC[C@H](C)N(C(=O)Nc2c(C)noc2C)C[C@H]1C,4,-12,0[16.7 µM],0,0
COC(=O)[C@]1(CO)N=C(c2ccc(OCCCO)cc2)O[C@@H]1c1ccccc1CN=[N+]=[N-],·,51*,·,·,-1
S=C(NCc1ccccc1)Nc1cccc2cnccc12,14,-3,5,·,-1
COc1cc(/C=C(\CC(=O)O)c2nc3ccccc3s2)cc(OC)c1O,-28,-1,-4,·,·
Cc1nn(-c2ccccc2)c(N)c1Sc1cccc([N+](=O)[O-])c1,·,·,-2,·,-1
COc1ccc2c3c([nH]c2c1)[C@@H](CO)N(C(=O)CN1CCOCC1)CC31CN(Cc2ccccc2)C1,6,40*,·,1,·
COc1ccc2c3c(n(C)c2c1)[C@@H](CO)N(C(=O)Nc1ccc(F)cc1)CC31CCN(C(=O)Cc2ccncc2)CC1,-2,40*,·,0,·
C[C@@H]1CCCCO[C@H](CN(C)Cc2ccc(Cl)c(Cl)c2)[C@@H](C)CN([C@@H](C)CO)C(=O)c2cc(NS(=O)(=O)c3ccc(F)cc3)ccc2O1,3,31*,·,0,·
CC(C)(C)N(Cc1ccccc1)C(=O)COC(=O)Cn1[nH]c(=O)c2ccccc2c1=O,-4,0,9,0,1
CCN(CC)S(=O)(=O)c1ccc(N2CCOCC2)c(NC(=O)c2ccccc2)c1,-10,26*,·,·,·
CC(=O)Nc1ccc(-c2csc(Nc3ncccn3)n2)cc1,6,4,-10,·,·
C[C@H]1CN([C@@H](C)CO)C(=O)Cc2cc(NC(=O)CCCCCC(=O)Nc3ccccc3N)ccc2O[C@H]1CN(C)Cc1ccc(C(F)(F)F)cc1,-4,80*,-8[16.7 µM],0,2
CS(=O)(=O)Nc1ccc2c(c1)[C@@H]1C[C@H](CC(=O)NCc3cccnc3)O[C@H](CO)[C@@H]1O2,0,-1,-5[16.7 µM],-1,3
CN(C(=O)C1CCCN(c2ncnc3c2nc2n3CCCCC2)C1)c1cccc(Cl)c1 (centres undefined),-36*,-6,-5,·,0
C[C@@H]1CN([C@@H](C)CO)C(=O)c2cc(NC(=O)Nc3ccc(C(F)(F)F)cc3)ccc2O[C@@H](C)CCCCO[C@H]1CN(C)C(=O)Nc1ccccc1,1,·,·,1,·
SMILES,Ecoli rRNA inh,DENV2 CPE rescue,miR-122 sensor,E-selectin induc,Cneo AK release
CC(Sc1ncnc2sc(-c3ccccc3)cc12)C(=O)N1CCNC1=O (centres undefined),9,-2,3,39*,-1
N#C[C@@H]1[C@@H](c2ccccc2-c2ccc(F)cc2)[C@H](CO)N1c1ncc(-c2ccccc2)s1,-5,76*,·,0,·
CCN(C(=O)c1ccc2c(SCC(=O)O)c3c(nc2c1)CCC3)c1cc(Cl)ccc1OC,-4,50*,4,·,-1
O=C(NCc1cccs1)c1ccccc1,·,·,-3,·,-1
O=C(NCc1ccccn1)c1cccc(S(=O)(=O)Nc2ccc(F)cc2)c1,-1,1,·,1,·
Cc1ccc(NC(=S)Nc2cc(-c3ccccc3)[nH]n2)cc1Cl,-20*,-3,4,12,2
COc1ccc(S(=O)(=O)Nc2ccc3c(c2)CC(=O)N([C@@H](C)CO)C[C@H](C)[C@H](CN(C)Cc2ccc(C(=O)O)cc2)O3)cc1,3,-2,-5[16.7 µM],0,-4
O=C(NNC(=O)c1cc2cc(OC(F)(F)F)ccc2[nH]1)c1cccc(C(F)(F)F)c1,-21*,0,·,0,·
CC1C/C(=C/c2ccncc2)C(=O)/C(=C/c2ccncc2)C1 (centres undefined),-22*,-2,-3,0,1
COCC(=O)Nc1ccc2c(c1)[C@H]1C[C@@H](CC(=O)NCc3cc(F)ccc3F)O[C@@H](CO)[C@H]1O2,-1,38*,-2[16.7 µM],0,-9
COC(=O)N(C)C[C@H]1OCc2ccccc2-c2ccccc2C(=O)N([C@H](C)CO)C[C@@H]1C,3,·,·,·,·
Cc1sc2ncn(CC(=O)Nc3cccc(S(N)(=O)=O)c3)c(=O)c2c1-c1ccccc1,-29*,0,6,·,3
OC1(c2ccccc2F)CCN(Cc2nnnn2Cc2ccc(F)cc2)CC1,-21*,·,-10,0,2
COCC(=O)N1CC(=O)N2[C@H](CO)[C@H](c3ccc(Br)cc3)[C@@H]2C1,5,-1,·,0,·
C#CCN(C(=O)c1ccc(OC2CCN(C(=O)CCOC)CC2)cc1)C1CCCCC1,-18,0,3,0,103*
CCCOc1ccc(S(=O)(=O)NCCN2CCOCC2)c2ccccc12,·,·,199*,·,1
